Laboratory results as given in publication PMC5362268 (Cell, 2017).
≈ marks a conversion by molar mass, not a printed value. Where “and” joins values, the source holds several entries; their conditions need not be identical. Identical values can stand only once.

Tests used:
[1] = biological target: T1, KRAS^G12D-GppNHp (Homo sapiens, UniProt P01116, G12D); experiment: Isothermal titration calorimetry; format: binding
Method in brief: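 Test compound in the cell at 200 µM (1.25% DMSO); protein in the syringe at 2.0 mM, DMSO-matched. Run at 25 °C: 19 × 2 µl injections, 180 s apart; reference power 5 µcal/sec.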

[2] = biological target: T1, KRAS^G12D-GppNHp; experiment: Microscale thermophoresis; format: binding; conditions: selectivity panel
Method in brief: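 To strip endogenous nucleotide, KRAS G12D (250 μM) in 25 mM HEPES, 100 mM NaCl, 20 mM EDTA and 1 mM GppNHp was shaken at 220 rpm, 30 °C, before MST.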

[3] = biological target: KRAS^wt (Homo sapiens, UniProt P01116); experiment: MST with RAS GTPases; format: binding; conditions: selectivity panel, GppNHp-loaded
[4] = biological target: NRAS^wt (Homo sapiens, UniProt P01111); experiment: MST with RAS GTPases; format: binding; conditions: selectivity panel, GppNHp-loaded
[5] = biological target: RRAS2 (Homo sapiens, UniProt P62070); experiment: MST with RAS GTPases; format: binding; conditions: selectivity panel, GppNHp-loaded
[6] = system: Kras^lox/lox, Hras^−/−, Nras^−/− RERTn^ert/ert MEFs; experiment: Viability assay in mouse embryo fibroblasts; format: cell-based; conditions: Fibroblast, 48 h, read-out: IC50 (lethality)
Method in brief: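 Cells trypsinised and seeded at 1,000/well in 384-well plates unless otherwise specified. After 16 h, 8- or 16-point dilution series (from 10 mM DMSO stocks) transferred at 1:5. At 48 h, Alamar blue added to 10% final; fluorescence read after 6 h (ex 535, em 590 nm). Triplicates; 37 °C, 5% CO2.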

[7] = system: HT-1080 cells; experiment: Caspase 3/7 activation assay; format: cell-based, human; conditions: 24 h; compared with staurosporine
Method in brief: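 HT-1080 cells seeded at 1,000 cells/well in 384-well plates. After 16 h, test compound was added as a dilution series, made from 50 mM DMSO stocks and transferred into assay wells at 1:5 dilution.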

[8] = system: T-ALL cells with mutant NRAS (G13V and G13D); experiment: Viability of primary T-ALL patient samples; format: cell-based; conditions: Homo sapiens, 72 h
Method in brief: (§1)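 Primary T-ALL lymphoblasts, 250,000 per well in 24-well plates, in triplicate. Treated with DMSO vehicle or test compound across 1 to 5 μM for 72 h. Viability by flow-based kit with counting beads, gating out GFP+ stromal cells and PI+ dead cells and particles.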

[9] = system: T-ALL cells with wild-type NRAS; experiment: Viability of primary T-ALL patient samples; format: cell-based, human; conditions: 5 μM, 72 h, four patient samples
Method in brief: as §1

[10] = system: SW480 (KRAS^G12V); experiment: Multicellular tumor spheroids; format: cell-based, human; conditions: low-adherence plates, 72 h
[11] = system: pERK and pAKT in Hras^−/−; Nras^−/−; Kras^flox/flox MEFs; experiment: Western blots of mouse embryo fibroblasts; format: cell-based; conditions: treatment for 0.6 h, 1 h or 16 h, EGF stimulated
Method in brief: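 MEFs seeded at 0.25 million/well in DMEM with Glutamax, 10% heat-inactivated FBS and P/S, grown to 80% confluence, then serum-starved 24 h. Serum-free treatment with 5 μM test compound for 35 min or 1 h, or 2 μM for 16 h, then EGF 10 ng/ml for 15 min. Quantified as (phospho/tubulin)/(total/tubulin), normalised to DMSO.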

[12] = Pharmacokinetic analysis in mice; format: in vivo, mouse; conditions: 20 mg/kg, plasma
Method in brief: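 Plasma flash-frozen in liquid nitrogen, stored at −80 °C, and assayed by UPLC-MS-MS. Plasma from six untreated mice used for calibration and matrix correction. AUCINF calculated from t = 0 to infinity using calculated half-life and last measured concentration.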

[13] = system: MDA-MB-231 xenograft; experiment: Xenograft therapeutic study in mice; format: in vivo, mouse; conditions: 180 mg/kg orally, 10 doses, 15 days of treatment, nude mice
Method in brief: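 Eight-week-old female nude mice received 7 million MDA-MB-231 cells subcutaneously. After 3 d they were randomised at ~58 mm³ tumours. Dosing was oral, 180 mg/kg (12 mg/mL, 10% DMSO, pH 4) or vehicle, 10 doses over 14 d. Tumours measured by caliper every 2 d; volume = 0.523 × length × width².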

[14] = system: phosphorylated ERK in MDA-MB-231 xenograft; experiment: Pharmacodynamic study using MDA-MB-231 cells; format: in vivo, mouse; conditions: 30 mg/kg IP once per day for 6 d, vs vehicle
Method in brief: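 Eight-week-old athymic nude mice received 8 million MDA-MB-231 cells subcutaneously. After 4 d they were grouped at ~128 mm³ tumours and dosed IP once daily for 6 d with 30 mg/kg in 5% DMSO HBSS pH 4, or with that vehicle. Tumours were then analysed for phosphorylated ERK.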

[15] = system: PDTALL22 patient T-ALL xenograft; experiment: Patient-derived xenograft study; format: in vivo, mouse; conditions: 30 mg/kg IP
Method in brief: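 Retrovirally transduced luciferase-expressing T-ALL cells were expanded in primary recipients, harvested from spleen and injected into secondary recipients. These were randomised into two groups of 5 with equal luciferase load. Dosing: vehicle or 30 mg/kg IP in 5% DMSO in HBSS pH 4 on days 0, 1, 4, 5, 7, 8. Imaging on days 0, 4 and 8; sacrifice on day 8 for spleen weight and human CD45+ cells.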

[16] = system: KP^f/fC mice; experiment: Toxicity in KP^f/fC mouse study; format: in vivo; conditions: 30 mg/kg IP once daily
[17] = system: pAKT (S473), pERK1/2 and cleaved caspase-3 in KP^f/fC pancreatic tumors; experiment: KP^f/fC mouse pharmacodynamic study; format: in vivo; conditions: post- vs pre-treatment tumor samples
[18] = K mouse weights on study; format: in vivo; conditions: individual mice
[19] = Solubility of compound 3144; format: physicochemical

Sequence of RRAS2 (P62070 whole entry): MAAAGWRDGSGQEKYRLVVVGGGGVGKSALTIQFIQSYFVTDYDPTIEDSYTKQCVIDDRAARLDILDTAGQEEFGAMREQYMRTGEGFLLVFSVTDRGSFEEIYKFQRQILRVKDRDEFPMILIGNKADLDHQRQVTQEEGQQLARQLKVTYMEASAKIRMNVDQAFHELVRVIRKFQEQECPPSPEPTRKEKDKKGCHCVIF
Sequence of NRAS^wt (P01111 whole entry): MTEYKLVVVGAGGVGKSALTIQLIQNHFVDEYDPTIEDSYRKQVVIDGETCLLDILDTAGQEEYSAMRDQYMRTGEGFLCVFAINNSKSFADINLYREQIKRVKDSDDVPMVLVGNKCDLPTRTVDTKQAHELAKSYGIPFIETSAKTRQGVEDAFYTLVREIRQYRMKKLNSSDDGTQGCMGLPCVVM

NC1(C(=O)NCCCn2cc(-c3ccc(OC(F)(F)F)cc3)c3cc(CN4CCN(Cc5c(Cl)cccc5Cl)CC4)ccc32)CCNCC1 [compound 3144, 4-amino-N-(3-(5-((4-(2,6-dichlorobenzyl)piperazin-1-yl)methyl)-3-(4-(trifluoromethoxy)phenyl)-1H-indol-1-yl)propyl)piperidine-4-carboxamide]
Kd [1]: 17.8 ± 4.5 µM
binding by MST [2]: detected binding
binding by MST [3]: detected binding
binding by MST [4]: detected binding
binding by MST [5]: weak binding
IC50 [6]: 3.8 µM
caspase activity [7]: induced caspase activity to a similar level as staurosporine
viability at 5 µM [8]: 20 to 40%
effect on viability [9]: no observable effect on viability
spheroid size [10]: decreased in size in a dose-dependent manner
pERK and pAKT abundance [11]: moderately decreased
Tlast ([12]; IP, male C57BL/6 mice): 12 h
Tlast ([12]; IV, male C57BL/6 mice): 12 h
HL_Lambda_z ([12]; PO, male C57BL/6 mice): >12 h
Tlast ([12]; PO, male C57BL/6 mice): 12 h
AUC(0-inf) ([12]; male, C57BL/6, mouse, po): 5650 ng·h/mL
tumor growth [13]: inhibition of tumor growth
tumor pERK levels [14]: somewhat decreased
percent of infiltrative human CD45+ cells in spleen ([15]; day 8): reduction
spleen cellularity (hematoxylin and eosin) ([15]; day 8): decreased cellularity
spleen size ([15]; day 8): decrease in size
tumor burden (luciferase imaging) ([15]; days 0, 1, 4, 5, 7, 8, imaged after 4 and 8 days): decrease in tumor burden
toxicity [16]: Toxicity was observed
cleaved caspase-3 in tumor [17]: modest increase
pAKT (S473) and pERK1/2 in tumor ([17]; 30 mg/kg IP once daily): decrease
K mouse weights ([18]; day 1 on study): 19.1 and 14.5 and 22.9 and 26.1 and 18.5
K mouse weights ([18]; day 2 on study): 18.4 and 14.1 and 21.6 and 24.7 and 17.4
K mouse weights ([18]; day 3 on study): 18.6 and 14.2 and 20.7 and 23.6 and 17
K mouse weights ([18]; day 4 on study): 17.5 and 14.2 and 20.1 and 23.27 and 17.7
K mouse weights ([18]; day 5 on study): 17.5 and 13.63 and 19.8 and 22.7 and 16.5
concentration without visible precipitation ([19]; aqueous buffers (e.g., phosphate buffered saline), room temperature, 1.5% DMSO): ≥ 250 µM
solubility ([19]; aqueous solutions, aqueous buffer, kinetic from dmso stock): 5 µM (≈ 3.59 µg/mL)
